From ChEMBL document CHEMBL1146986, “Synthesis and SAR studies of very potent imidazopyridine antiprotozoal agents” (Bioorg Med Chem Lett, 2006)
Active and inactive are the calls of the source. The rule behind the calls is not given here.

Legend:
[1] = system: Eimeria tenella; experiment: Antiparasitic activity against Eimeria tenella in chicken at 12.5 ppm in feed assessed as percent reduction in oocyst; type: functional; design: scale not given: the % may be the effect or the level left
In short: (§1)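 Infected chickens given compound orally in feed (ppm), seven-day in vivo efficacy model; activity quantified from oocyst shedding and graded as percent oocyst reduction versus infection.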

[2] = target: cGMP-dependent protein kinase (Eimeria tenella, UniProt Q8MMZ8); experiment: Inhibitory activity against PKG
cGMP-dependent protein kinase, sequence (Q8MMZ8 whole entry): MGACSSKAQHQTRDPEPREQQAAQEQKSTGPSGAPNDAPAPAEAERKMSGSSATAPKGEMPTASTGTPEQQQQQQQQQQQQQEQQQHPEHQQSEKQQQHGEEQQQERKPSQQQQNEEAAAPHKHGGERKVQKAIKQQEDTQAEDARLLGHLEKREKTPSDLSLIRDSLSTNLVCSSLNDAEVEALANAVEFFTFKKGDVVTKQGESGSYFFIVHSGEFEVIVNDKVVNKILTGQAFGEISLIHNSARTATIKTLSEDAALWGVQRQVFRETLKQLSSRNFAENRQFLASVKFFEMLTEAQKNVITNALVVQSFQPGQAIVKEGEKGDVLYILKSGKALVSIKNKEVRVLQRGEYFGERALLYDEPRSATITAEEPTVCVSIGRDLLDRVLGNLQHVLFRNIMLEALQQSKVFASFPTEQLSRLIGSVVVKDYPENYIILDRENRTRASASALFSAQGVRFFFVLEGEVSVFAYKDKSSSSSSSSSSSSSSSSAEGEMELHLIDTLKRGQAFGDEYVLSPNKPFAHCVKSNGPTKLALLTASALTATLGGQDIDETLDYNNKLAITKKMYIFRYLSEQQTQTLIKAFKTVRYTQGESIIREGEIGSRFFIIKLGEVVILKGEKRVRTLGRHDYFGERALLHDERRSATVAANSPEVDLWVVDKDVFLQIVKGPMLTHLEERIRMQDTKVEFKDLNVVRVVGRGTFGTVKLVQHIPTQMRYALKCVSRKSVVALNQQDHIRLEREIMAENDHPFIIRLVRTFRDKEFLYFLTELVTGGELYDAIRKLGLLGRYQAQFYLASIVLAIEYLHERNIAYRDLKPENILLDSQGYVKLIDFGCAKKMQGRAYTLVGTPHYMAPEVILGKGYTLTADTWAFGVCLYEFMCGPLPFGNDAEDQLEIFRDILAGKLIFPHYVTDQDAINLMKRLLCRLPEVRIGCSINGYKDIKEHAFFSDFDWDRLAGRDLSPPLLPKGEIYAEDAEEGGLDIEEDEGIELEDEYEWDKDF

[3] = system: Eimeria acervulina; experiment: Antiparasitic activity against Eimeria acervulina in chicken at 12.5 ppm in feed assessed as percent reduction in oocyst; type: functional; design: scale not given: the % may be the effect or the level left; in short: as §1
[4] = system: Eimeria tenella; experiment: Antiparasitic activity against Eimeria tenella in chicken at 25 ppm in feed assessed as percent reduction in oocyst; type: functional; design: scale not given: the % may be the effect or the level left; in short: as §1
[5] = system: Eimeria acervulina; experiment: Antiparasitic activity against Eimeria acervulina in chicken at 25 ppm in feed assessed as percent reduction in oocyst; type: functional; design: scale not given: the % may be the effect or the level left; in short: as §1
[6] = system: Eimeria tenella; experiment: Antiparasitic activity against Eimeria tenella in chicken at 6.25 ppm in feed assessed as percent reduction in oocyst; type: functional; design: scale not given: the % may be the effect or the level left
In short: (§2)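 Seven-day in vivo anticoccidial model in chickens infected with E. tenella and E. acervulina. Compound is given orally in feed (ppm). Oocyst shedding from infected birds is quantified, and activity is graded by percent oocyst reduction.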

[7] = system: Eimeria acervulina; experiment: Antiparasitic activity against Eimeria acervulina in chicken at 6.25 ppm in feed assessed as percent reduction in oocyst; type: functional; design: scale not given: the % may be the effect or the level left; in short: as §2
[8] = system: Salmonella typhimurium; experiment: […] against Salmonella Typhimurium TA98 at 3000 ug/plate by Ames microbial mutagenesis assay; type: functional, organism-based; conditions: Salmonella enterica subsp. enterica serovar Typhimurium
In short: (§3)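 Plate-incorporation reverse mutation test: about 10^8 bacterial cells in molten top agar are mixed with test article in DMSO and cofactor plus S9 fraction (50 µL/plate) from induced male Sprague–Dawley rats. Plated in triplicate and incubated 37 °C for 48 h. Revertant colonies are counted automatically, as mean ± standard deviation (n = 3). A twofold or greater increase over solvent control counts as positive.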

[9] = system: Salmonella typhimurium; experiment: […] against Salmonella Typhimurium TA98 at 6000 ug/plate by Ames microbial mutagenesis assay; type: functional, organism-based; conditions: Salmonella enterica subsp. enterica serovar Typhimurium; in short: as §3
[10] = system: Salmonella typhimurium; experiment: […] against Salmonella Typhimurium TA100 at 3000 ug/plate by Ames microbial mutagenesis assay; type: functional, organism-based; conditions: Salmonella enterica subsp. enterica serovar Typhimurium; in short: as §3
[11] = system: Salmonella typhimurium; experiment: […] against Salmonella Typhimurium TA100 at 6000 ug/plate by Ames microbial mutagenesis assay; type: functional, organism-based; conditions: Salmonella enterica subsp. enterica serovar Typhimurium; in short: as §3

IC50 [2] [nM]	Compound	Activity [4]	Activity [5]	other results
0.13	CCCNc1nccc(-c2c(-c3ccc(F)cc3)nc3cc(CN(C)C)ccn23)n1			Activity [1]: >=80%; Activity [3]: >=80%
0.15	CNCc1ccn2c(-c3ccnc(N)n3)c(-c3ccc(F)cc3)nc2c1	<50%	<50%	
1.9	CN(C)Cc1ccn2c(-c3ccncn3)c(-c3ccc(F)cc3)nc2c1	<50%	<50%	
2.6	COc1nccc(-c2c(-c3ccc(F)cc3)nc3cc(CN(C)C)ccn23)n1	<50%	<50%	
0.17	CNc1nccc(-c2c(-c3ccc(F)cc3)nc3cc(CN(C)C)ccn23)n1	>=80%	>=80%	
0.18	NCc1ccn2c(-c3ccnc(N)n3)c(-c3ccc(F)cc3)nc2c1	<50%	<50%	
2.7	Nc1nccc(-c2c(-c3ccc(F)cc3)nc3cc(Cl)ccn23)n1	<50%	<50%	
0.15	CN(C)Cc1ccn2c(-c3ccnc(NCC(C)(C)C)n3)c(-c3ccc(F)cc3)nc2c1			Activity [1]: >=80%; Activity [3]: >=80%
2.5	CN(C)Cc1ccn2c(-c3ccnc(N(C)C)n3)c(-c3ccc(F)cc3)nc2c1	<50%	<50%	
0.081	CN(C)Cc1ccn2c(-c3ccnc(NCc4ccccc4)n3)c(-c3ccc(F)cc3)nc2c1	>=80%	>=80%	
11.3	N#Cc1ccn2c(-c3ccnc(N)n3)c(-c3ccc(F)cc3)nc2c1	<50%	<50%	
0.05	Nc1nccc(-c2c(-c3ccc(F)cc3)nc3cc(C4CCNCC4)ccn23)n1	<50%	<50%	
2.7	Nc1nccc(-c2c(-c3ccc(F)cc3)nc3cc(CO)ccn23)n1	<50%	<50%	

Compound	IC50 [2] [nM]	Activity [4]	Activity [5]	other results
CN(C)Cc1ccn2c(-c3ccnc(N)n3)c(-c3ccc(F)cc3)nc2c1	0.11			Activity [1]: >=80%; Activity [6]: 50%; Activity [3]: >=80%; Activity [7]: 50%; Activity [8]: Active; Activity [9]: Active; Activity [10]: Active; Activity [11]: Active
CN1CCC(c2ccn3c(-c4ccnc(N)n4)c(-c4ccc(F)cc4)nc3c2)CC1	0.04			Activity [6]: >=80%; Activity [3]: 50%; Activity [7]: >=80%; Activity [8]: Active; Activity [9]: Active; Activity [10]: Active; Activity [11]: Active
